According to ChEMBL document CHEMBL1136016, “Synthesis, biological activity, and molecular modeling investigation of new pyrazolo[4,3-e]-1,2,4-triazolo[1,5-c]pyrimidine derivatives as human A(3) adenosine receptor antagonists” (J Med Chem, 2002):
Each block holds one molecule with its values, some of them ahead of it.

Columns and labels:
Adenosine receptor A1 [1] = target: T1, Adenosine receptor A1 (Homo sapiens, UniProt P30542); test: Displacement of [3H]DPCPX from human Adenosine A1 receptor expressed in CHO cells; range 738-961; format: cell-based
T1 sequence (P30542 whole entry): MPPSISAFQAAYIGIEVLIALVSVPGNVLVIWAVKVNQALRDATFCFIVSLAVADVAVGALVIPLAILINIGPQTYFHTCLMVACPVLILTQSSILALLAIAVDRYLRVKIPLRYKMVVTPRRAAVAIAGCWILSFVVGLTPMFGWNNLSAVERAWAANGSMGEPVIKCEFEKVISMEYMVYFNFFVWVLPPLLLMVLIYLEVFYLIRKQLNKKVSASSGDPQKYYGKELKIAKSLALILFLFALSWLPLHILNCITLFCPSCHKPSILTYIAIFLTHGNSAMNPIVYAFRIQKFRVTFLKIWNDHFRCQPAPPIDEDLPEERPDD
Method in brief: (§1)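 Human recombinant A1 receptor in CHO cell membranes, resuspended in 50 mM Tris HCl pH 7.4. Displacement run 120 min at 25 °C with 1 nM [3H]DPCPX, 50 µg protein per assay, and at least six to eight test concentrations. Nonspecific binding defined with CHA. Bound and free separated on glass-fiber filters; filter radioactivity counted. n = 3-6.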

Adenosine receptor A2b [2] = target: T2, Adenosine receptor A2b (Homo sapiens, UniProt P29275); test: Displacement of [3H]DPCPX from human Adenosine A2B receptor expressed in HEK293 cells; range 40-69; format: cell-based
T2 sequence (P29275 whole entry): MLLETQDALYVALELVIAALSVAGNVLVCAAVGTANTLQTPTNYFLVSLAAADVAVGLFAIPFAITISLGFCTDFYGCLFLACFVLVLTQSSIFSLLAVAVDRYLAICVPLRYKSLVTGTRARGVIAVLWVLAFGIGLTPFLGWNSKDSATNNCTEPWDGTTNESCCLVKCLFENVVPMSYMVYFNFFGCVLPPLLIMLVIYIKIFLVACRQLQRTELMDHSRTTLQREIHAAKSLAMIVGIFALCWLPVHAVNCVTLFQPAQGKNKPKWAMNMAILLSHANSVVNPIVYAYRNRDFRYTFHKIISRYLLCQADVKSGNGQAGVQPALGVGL
Method in brief: (§2)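 Membranes from HEK-293 cells with human recombinant A2B receptor. Incubation 60 min at 25 °C in 50 mM Tris HCl, 10 mM MgCl2, 1 mM EDTA, 0.1 mM benzamidine, pH 7.4, with 2 IU/mL adenosine deaminase and 40 nM [3H]DPCPX. At least six to eight test concentrations. Nonspecific binding defined with NECA. n = 3-6.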

Adenosine receptor A3 [3] = target: T3, Adenosine receptor A3 (Homo sapiens, UniProt P0DMS8); test: Displacement of [3H]MRE3008-F20 from human Adenosine A3 receptor expressed in HEK cells; range 0.22-0.40; format: cell-based, HEK293
T3 sequence (P0DMS8 whole entry): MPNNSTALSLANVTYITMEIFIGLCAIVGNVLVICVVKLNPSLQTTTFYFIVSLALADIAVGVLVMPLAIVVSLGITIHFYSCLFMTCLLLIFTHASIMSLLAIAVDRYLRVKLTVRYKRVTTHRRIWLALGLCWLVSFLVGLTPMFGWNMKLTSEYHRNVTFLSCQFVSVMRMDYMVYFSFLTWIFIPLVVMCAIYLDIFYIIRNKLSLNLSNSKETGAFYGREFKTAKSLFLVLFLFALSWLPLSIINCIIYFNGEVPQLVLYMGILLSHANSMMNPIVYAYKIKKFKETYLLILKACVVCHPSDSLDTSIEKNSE

Adenosine receptor A2a [4] = target: T4, Adenosine receptor A2a (Homo sapiens, UniProt P29274); test: Displacement of [3H]SCH-58,261 from human Adenosine A2A receptor expressed in HEK293 cells; range 543-820; format: cell-based
T4 sequence (P29274 whole entry): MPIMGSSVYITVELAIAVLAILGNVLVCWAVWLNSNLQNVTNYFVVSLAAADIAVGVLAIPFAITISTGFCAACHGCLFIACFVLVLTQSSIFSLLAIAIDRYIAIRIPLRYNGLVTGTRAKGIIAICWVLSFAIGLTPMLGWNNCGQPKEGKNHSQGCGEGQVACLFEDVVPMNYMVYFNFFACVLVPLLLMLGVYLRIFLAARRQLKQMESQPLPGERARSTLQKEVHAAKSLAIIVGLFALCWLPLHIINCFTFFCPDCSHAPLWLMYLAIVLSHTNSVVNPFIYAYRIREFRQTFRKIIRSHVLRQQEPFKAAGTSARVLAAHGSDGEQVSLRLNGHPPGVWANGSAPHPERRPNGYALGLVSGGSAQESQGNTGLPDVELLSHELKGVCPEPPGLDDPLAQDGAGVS

[5] = target: Adenosine receptors; A2b & A3 (Homo sapiens) (UniProt P29275+P0DMS8); test: Selectivity ratio (h2B/hA3); format: protein assay
[6] = target: Adenosine receptors; A1 & A3 (Homo sapiens) (UniProt P30542+P0DMS8); test: Selectivity ratio (hA1/hA3); format: protein assay
Adenosine receptor A1 [7] = target: T1, Adenosine receptor A1; test: Displacement of [3H]DPCPX from human Adenosine A1 receptor expressed in CHO cells; format: cell-based; method in brief: as §1
Adenosine receptor A2b [8] = target: T2, Adenosine receptor A2b; test: Displacement of [3H]DPCPX from human Adenosine A2B receptor expressed in HEK293 cells; format: cell-based; method in brief: as §2
Adenosine receptor A3 [9] = target: T3, Adenosine receptor A3; test: Displacement of […] from human Adenosine A3 receptor expressed in CHO cells; format: cell-based
Method in brief: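 Membranes from CHO cells stably expressing human A3, in 50 mM Tris HCl, 10 mM MgCl2 (pH 7.4), 50 µg protein per tube, with 1 nM [3H]MRE3008-F20. Six to eight ligand concentrations were run in duplicate, 120 min at 4 °C. Nonspecific binding was taken with 1 µM MRE3008-F20. Bound ligand was collected on GF/B filters and counted; n = 3-6.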

Adenosine receptor A3 [10] = target: T3, Adenosine receptor A3; test: Inhibition of IB-MECA agonist-mediated cAMP production in membranes of CHO cells expressing human Adenosine A3 receptor; format: functional, cell-based
Method in brief: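 Human A3-CHO membranes (in 50 mM Tris HCl, 10 mM MgCl2, 1 mM EDTA, pH 7.4) were preincubated for 10 min at 37 °C with 5 µM GTP, 0.5 mM Ro 20-1724 and 2.0 IU/mL adenosine deaminase. IB-MECA (100 nM) or antagonist was then added with 1 mM ATP and forskolin for 10 min. The reaction was stopped by 2 min boiling. cAMP was measured by [3H]cAMP competitive protein binding using beef adrenal binding protein, 150 min at 4 °C.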

Adenosine receptor A2a [11] = target: T4, Adenosine receptor A2a; test: Displacement of [3H]SCH-58261 from human Adenosine A2A receptor expressed in CHO cells; format: cell-based
Method in brief: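 Membranes from CHO cells expressing the human receptor (50 µg protein) with [3H]SCH58261 and six to eight competitor concentrations. Incubated 60 min at 25 °C. Nonspecific binding was set with NECA.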

Adenosine receptor A2b [12] = target: T2, Adenosine receptor A2b; test: Displacement of [3H]DPCPX from human Adenosine A2B receptor expressed in HEK293 cells; range 67-115; format: cell-based
Method in brief: (§3)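 HEK-293 membranes expressing the human receptor were incubated 60 min at 25 °C. Six to eight test concentrations were used. Nonspecific binding was set with NECA. n = 3-6.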

Adenosine receptor A1 [13] = target: T1, Adenosine receptor A1; test: Displacement of [3H]DPCPX from human Adenosine A1 receptor expressed in CHO cells; range 275-386; format: cell-based; method in brief: as §1
Adenosine receptor A2a [14] = target: T4, Adenosine receptor A2a; test: Displacement of [3H]SCH-58261 from human Adenosine A2A receptor expressed in HEK293 cells; range 33-48; format: cell-based
Adenosine receptor A3 [15] = target: T3, Adenosine receptor A3; test: biochemical
Adenosine receptor A1 [16] = target: T1, Adenosine receptor A1; test: Displacement of [3H]DPCPX from human Adenosine A1 receptor expressed in CHO cells; range 885-1163; format: cell-based; method in brief: as §1
Adenosine receptor A2b [17] = target: T2, Adenosine receptor A2b; test: Displacement of [3H]DPCPX from human Adenosine A2B receptor expressed in HEK293 cells; range 128-156; format: cell-based; method in brief: as §2
Adenosine receptor A2a [18] = target: T4, Adenosine receptor A2a; test: Displacement of [3H]SCH-58261 from human Adenosine A2A receptor expressed in HEK293 cells; range 552-839; format: cell-based
Adenosine receptor A3 [19] = target: T3, Adenosine receptor A3; test: Inhibition of IB-MECA agonist-mediated cAMP production in CHO cell membranes expressing human Adenosine A3 receptor; range 1.8-5.6; format: functional, cell-based
Adenosine receptor A3 [20] = target: T3, Adenosine receptor A3; test: biochemical; remark: listed apart in the source
Adenosine receptor A1 [21] = target: T1, Adenosine receptor A1; test: Displacement of [3H]DPCPX from human Adenosine A1 receptor expressed in CHO cells; range 237-384; format: cell-based
Method in brief: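 Competition binding on membranes of CHO cells stably expressing human A1 receptor, resuspended in 50 mM Tris HCl pH 7.4. Incubation 120 min at 25 °C with 1 nM [3H]DPCPX, 50 µg protein per assay and at least six to eight test concentrations. CHA defined nonspecific binding. Bound ligand separated on glass-fibre filters and counted; n = 3-6.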

Adenosine receptor A3 [22] = target: T3, Adenosine receptor A3; test: Displacement of [3H]MRE3008-F20 from human Adenosine A3 receptor expressed in HEK cells; range 0.31-0.56; format: cell-based, HEK293
Adenosine receptor A2a [23] = target: T4, Adenosine receptor A2a; test: Displacement of [3H]SCH-58261 from human Adenosine A2A receptor expressed in HEK293 cells; range 8-18; format: cell-based
Adenosine receptor A2b [24] = target: T2, Adenosine receptor A2b; test: Displacement of [3H]DPCPX from human Adenosine A2B receptor expressed in HEK293 cells; range 34-62; format: cell-based; method in brief: as §3

Ki (Adenosine receptor A1 [1]): 0.842 µM | Ki (Adenosine receptor A2b [2]): 0.053 µM | Ki (Adenosine receptor A3 [3]): 0.0003 µM | Ki (Adenosine receptor A2a [4]): 0.667 µM | Ratio [5]: 177 | Ratio [6]: 2810
Structure (SMILES): CCCn1cc2c(nc(NC(=O)Nc3ccc4c(c3)OCO4)n3nc(-c4ccco4)nc23)n1

Ki (Adenosine receptor A1 [21]): 0.302 µM | Ki (Adenosine receptor A3 [22]): 0.0004 µM | Ki (Adenosine receptor A2a [23]): 0.012 µM | Ki (Adenosine receptor A2b [24]): 0.046 µM | Ratio [5]: 115 | Ratio [6]: 755
Structure (SMILES): CCCn1cc2c(nc(NC(=O)Nc3ccc(C)cc3)n3nc(-c4ccco4)nc23)n1

More lines, now with the values behind:

Structure (SMILES): Cn1cc2c(nc(NC(=O)Cc3ccccc3)n3nc(-c4ccco4)nc23)n1
Ki (Adenosine receptor A1 [7]): 0.702 µM | Ki (Adenosine receptor A2b [8]): 0.165 µM | Ki (Adenosine receptor A3 [9]): 0.00081 µM | IC50 (Adenosine receptor A3 [10]): 0.0064 µM | Ki (Adenosine receptor A2a [11]): 0.423 µM | Ratio [5]: 204 | Ratio [6]: 867

Structure (SMILES): CCn1cc2c(nc(NC(=O)Nc3ccccc3)n3nc(-c4ccco4)nc23)n1
Ki (Adenosine receptor A2b [12]): 0.088 µM | Ki (Adenosine receptor A1 [13]): 0.326 µM | Ki (Adenosine receptor A2a [14]): 0.04 µM | Ratio [5]: 489 | Ratio [6]: 1810 | Ki (Adenosine receptor A3 [15]): 0.00018 µM

Structure (SMILES): Cn1cc2c(nc(NC(=O)Nc3ccc4c(c3)OCO4)n3nc(-c4ccco4)nc23)n1
Ki (Adenosine receptor A1 [16]): 1.02 µM | Ki (Adenosine receptor A2b [17]): 0.142 µM | Ki (Adenosine receptor A2a [18]): 0.68 µM | IC50 (Adenosine receptor A3 [19]): 0.0032 µM | Ratio [5]: 592 | Ratio [6]: 4230 | Ki (Adenosine receptor A3 [20]): 0.00024 µM
